# In ChEMBL document CHEMBL3352237, “Synthesis and biological evaluation of novel peptide BF2 as an antibacterial agent against clinical isolates of vancomycin-resistant enterococci” (J Med Chem, 2014):
# Experiments:
# Type in all cases: functional
# Enterococcus faecium [1] = experiment: Antibacterial activity against vancomycin-resistant Enterococcus faecium clinical isolate 16475 after overnight incubation by two-fold serial dilution method
# Enterococcus [2] = experiment: Antibacterial activity against vancomycin-resistant Enterococcus ATCC 51299 after overnight incubation by two-fold serial dilution method
# Enterococcus faecium [3] = experiment: Antibacterial activity against vancomycin-resistant Enterococcus faecium clinical isolate 151495 after overnight incubation by two-fold serial dilution method
# Enterococcus [4] = experiment: Antibacterial activity against vancomycin-resistant Enterococcus ATCC 29212 after overnight incubation by two-fold serial dilution method
# Enterococcus faecium [5] = experiment: Antibacterial activity against vancomycin-resistant Enterococcus faecium clinical isolate 12/266 after overnight incubation by two-fold serial dilution method
# Enterococcus faecium [6] = experiment: Antibacterial activity against vancomycin-resistant Enterococcus faecium clinical isolate 15/213 after overnight incubation by two-fold serial dilution method
# Enterococcus faecium [7] = experiment: Antibacterial activity against vancomycin-resistant Enterococcus faecium clinical isolate 29/203 after overnight incubation by two-fold serial dilution method
# Enterococcus faecium [8] = experiment: Antibacterial activity against vancomycin-resistant Enterococcus faecium clinical isolate 17301 after overnight incubation by two-fold serial dilution method
# Enterococcus faecium [9] = experiment: Antibacterial activity against vancomycin-resistant Enterococcus faecium clinical isolate 27/221 after overnight incubation by two-fold serial dilution method
# Enterococcus faecium [10] = experiment: Antibacterial activity against vancomycin-resistant Enterococcus faecium clinical isolate 7/27 after overnight incubation by two-fold serial dilution method
# Enterococcus faecium [11] = experiment: Antibacterial activity against vancomycin-resistant Enterococcus faecium clinical isolate 3864 after overnight incubation by two-fold serial dilution method
# Enterococcus faecium [12] = experiment: Antibacterial activity against vancomycin-resistant Enterococcus faecium clinical isolate 23/240 after overnight incubation by two-fold serial dilution method
# Enterococcus faecium [13] = experiment: Antibacterial activity against vancomycin-resistant Enterococcus faecium clinical isolate 6/22 after overnight incubation by two-fold serial dilution method
# Enterococcus faecium [14] = experiment: Antibacterial activity against vancomycin-resistant Enterococcus faecium clinical isolate 28/211 after overnight incubation by two-fold serial dilution method
# Enterococcus faecium [15] = experiment: Antibacterial activity against vancomycin-resistant Enterococcus faecium clinical isolate 5396 after overnight incubation by two-fold serial dilution method
# Enterococcus faecium [16] = experiment: Antibacterial activity against vancomycin-resistant Enterococcus faecium clinical isolate 8/224 after overnight incubation by two-fold serial dilution method
# Enterococcus faecium [17] = experiment: Antibacterial activity against vancomycin-resistant Enterococcus faecium clinical isolate 18906 after overnight incubation by two-fold serial dilution method
# Enterococcus faecium [18] = experiment: Antibacterial activity against vancomycin-resistant Enterococcus faecium clinical isolate 14643 after overnight incubation by two-fold serial dilution method
# Enterococcus [19] = experiment: Antibacterial activity against Enterococcus infected in Wistar albino rat assessed as reduction in cell count at 25 mg/kg, iv after 1 hr relative to control; set-up: scale not given: the % may be the effect or the level left
# Method in brief: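 Female Wistar albino rats, 40−45 days old, 125−150 g, 5 groups of 3. Enterococci were grown to log phase in MH broth, centrifuged at 1000g for 15 min, and diluted in PBS to 4 × 10^6 CFU/mL. Rats were inoculated i.v. and treated i.v. 1 h later with 12.5, 25 or 37.5 mg/kg peptide, PBS vehicle, or linezolid 25 mg/kg. Tail-vein blood taken 1 h post-treatment was plated on blood agar, incubated overnight at 37 °C, and colonies counted.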
# Enterococcus faecium [20] = experiment: Antibacterial activity against vancomycin-resistant Enterococcus faecium clinical isolate 27/16917 after overnight incubation by two-fold serial dilution method; conditions: isolate 27/1691
# Enterococcus faecium [21] = experiment: Antibacterial activity against vancomycin-resistant Enterococcus faecium clinical isolate 31386 after overnight incubation by two-fold serial dilution method
# Enterococcus faecium [22] = experiment: Antibacterial activity against vancomycin-resistant Enterococcus faecium clinical isolate 31176 after overnight incubation by two-fold serial dilution method
# Enterococcus faecium [23] = experiment: Antibacterial activity against vancomycin-resistant Enterococcus faecium clinical isolate 12875 after overnight incubation by two-fold serial dilution method
# Enterococcus faecium [24] = experiment: Antibacterial activity against vancomycin-resistant Enterococcus faecium clinical isolate 10177 after overnight incubation by two-fold serial dilution method
# Enterococcus faecium [25] = experiment: Antibacterial activity against vancomycin-resistant Enterococcus faecium clinical isolate 147969 after overnight incubation by two-fold serial dilution method
# Enterococcus faecium [26] = experiment: Antibacterial activity against vancomycin-resistant Enterococcus faecium clinical isolate 16115 after overnight incubation by two-fold serial dilution method
# Enterococcus faecium [27] = experiment: Antibacterial activity against vancomycin-resistant Enterococcus faecium clinical isolate 5484 after overnight incubation by two-fold serial dilution method
# Enterococcus faecium [28] = experiment: Antibacterial activity against vancomycin-resistant Enterococcus faecium clinical isolate 13246 after overnight incubation by two-fold serial dilution method
# Enterococcus faecium [29] = experiment: Antibacterial activity against vancomycin-resistant Enterococcus faecium clinical isolate 30/48 after overnight incubation by two-fold serial dilution method
# Enterococcus faecalis [30] = experiment: Antibacterial activity against vancomycin-resistant Enterococcus faecalis clinical isolate 27728 after overnight incubation by two-fold serial dilution method
# Enterococcus faecalis [31] = experiment: Antibacterial activity against vancomycin-resistant Enterococcus faecalis clinical isolate 22/203 after overnight incubation by two-fold serial dilution method
# Enterococcus faecalis [32] = experiment: Antibacterial activity against vancomycin-resistant Enterococcus faecalis clinical isolate 7846 after overnight incubation by two-fold serial dilution method
# Enterococcus faecalis [33] = experiment: Antibacterial activity against vancomycin-resistant Enterococcus faecalis clinical isolate 5814 after overnight incubation by two-fold serial dilution method
# Enterococcus faecalis [34] = experiment: Antibacterial activity against vancomycin-resistant Enterococcus faecalis clinical isolate 6093 after overnight incubation by two-fold serial dilution method
# Enterococcus faecalis [35] = experiment: Antibacterial activity against vancomycin-resistant Enterococcus faecalis clinical isolate 5642 after overnight incubation by two-fold serial dilution method
# Enterococcus faecalis [36] = experiment: Antibacterial activity against vancomycin-resistant Enterococcus faecalis clinical isolate 22626 after overnight incubation by two-fold serial dilution method
# Enterococcus faecalis [37] = experiment: Antibacterial activity against vancomycin-resistant Enterococcus faecalis clinical isolate 7079 after overnight incubation by two-fold serial dilution method
# Enterococcus faecalis [38] = experiment: Antibacterial activity against vancomycin-resistant Enterococcus faecalis clinical isolate 5648 after overnight incubation by two-fold serial dilution method
# Enterococcus faecalis [39] = experiment: Antibacterial activity against vancomycin-resistant Enterococcus faecalis clinical isolate 7670 after overnight incubation by two-fold serial dilution method
# Enterococcus faecalis [40] = experiment: Antibacterial activity against vancomycin-resistant Enterococcus faecalis clinical isolate 7077 after overnight incubation by two-fold serial dilution method
# Enterococcus faecalis [41] = experiment: Antibacterial activity against vancomycin-resistant Enterococcus faecalis clinical isolate 387702 after overnight incubation by two-fold serial dilution method
# Enterococcus faecalis [42] = experiment: Antibacterial activity against vancomycin-resistant Enterococcus faecalis clinical isolate 21/235 after overnight incubation by two-fold serial dilution method
# Enterococcus [43] = experiment: Antibacterial activity against vancomycin-resistant Enterococcus ATCC 29212 by checkerboard titration method in presence of linezolid
# Enterococcus [44] = experiment: Antibacterial activity against vancomycin-resistant Enterococcus ATCC 51299 by checkerboard titration method in presence of vancomycin
# Enterococcus [45] = experiment: Antibacterial activity against vancomycin-resistant Enterococcus ATCC 51299 by checkerboard titration method in presence of linezolid
# Enterococcus [46] = experiment: Antibacterial activity against vancomycin-resistant Enterococcus ATCC 29212 by checkerboard titration method in presence of vancomycin
compound,measurement,setting,value
CC(=O)NC[C@H]1CN(c2ccc(N3CCOCC3)c(F)c2)C(=O)O1 [LINEZOLID],MIC,Enterococcus faecium [1],1 mg/L
same,MIC,Enterococcus [2],2 mg/L
same,MIC,Enterococcus faecium [3],1 mg/L
same,MIC,Enterococcus [4],1 mg/L
same,MIC,Enterococcus faecium [5],2 mg/L
same,MIC,Enterococcus faecium [6],1 mg/L
same,MIC,Enterococcus faecium [7],1 mg/L
same,MIC,Enterococcus faecium [8],1 mg/L
same,MIC,Enterococcus faecium [9],1 mg/L
same,MIC,Enterococcus faecium [10],2 mg/L
same,MIC,Enterococcus faecium [11],2 mg/L
same,MIC,Enterococcus faecium [12],1 mg/L
same,MIC,Enterococcus faecium [13],1 mg/L
same,MIC,Enterococcus faecium [14],2 mg/L
same,MIC,Enterococcus faecium [15],1 mg/L
same,MIC,Enterococcus faecium [16],1 mg/L
same,MIC,Enterococcus faecium [17],2 mg/L
same,MIC,Enterococcus faecium [18],2 mg/L
same,Activity,Enterococcus [19],93.8%
same,MIC,Enterococcus faecium [20],1 mg/L
same,MIC,Enterococcus faecium [21],2 mg/L
same,MIC,Enterococcus faecium [22],1 mg/L
same,MIC,Enterococcus faecium [23],1 mg/L
same,MIC,Enterococcus faecium [24],1 mg/L
same,MIC,Enterococcus faecium [25],1 mg/L
same,MIC,Enterococcus faecium [26],1 mg/L
same,MIC,Enterococcus faecium [27],1 mg/L
same,MIC,Enterococcus faecium [28],2 mg/L
same,MIC,Enterococcus faecium [29],2 mg/L
H-HWRLLLLKKH-OH,MIC,Enterococcus faecium [1],25 mg/L
same,MIC,Enterococcus [2],25 mg/L
same,MIC,Enterococcus faecium [3],25 mg/L
same,MIC,Enterococcus faecalis [30],25 mg/L
same,MIC,Enterococcus [4],25 mg/L
same,MIC,Enterococcus faecalis [31],25 mg/L
same,MIC,Enterococcus faecium [5],25 mg/L
same,MIC,Enterococcus faecalis [32],25 mg/L
same,MIC,Enterococcus faecalis [33],25 mg/L
same,MIC,Enterococcus faecium [6],25 mg/L
same,MIC,Enterococcus faecium [7],25 mg/L
same,MIC,Enterococcus faecalis [34],25 mg/L
same,MIC,Enterococcus faecalis [35],25 mg/L
same,MIC,Enterococcus faecium [8],25 mg/L
same,MIC,Enterococcus faecium [9],25 mg/L
same,MIC,Enterococcus faecium [10],25 mg/L
same,MIC,Enterococcus faecium [11],25 mg/L
same,MIC,Enterococcus faecalis [36],25 mg/L
same,MIC,Enterococcus faecium [12],25 mg/L
same,MIC,Enterococcus faecalis [37],25 mg/L
same,MIC,Enterococcus faecium [13],25 mg/L
same,MIC,Enterococcus faecalis [38],25 mg/L
same,MIC,Enterococcus faecium [14],25 mg/L
same,MIC,Enterococcus faecium [15],25 mg/L
same,MIC,Enterococcus faecalis [39],25 mg/L
same,MIC,Enterococcus faecium [16],25 mg/L
same,MIC,Enterococcus faecium [17],25 mg/L
same,MIC,Enterococcus faecium [18],25 mg/L
same,MIC,Enterococcus faecium [20],25 mg/L
same,MIC,Enterococcus faecium [21],25 mg/L
same,MIC,Enterococcus faecium [22],25 mg/L
same,MIC,Enterococcus faecalis [40],25 mg/L
same,MIC,Enterococcus faecium [23],25 mg/L
same,MIC,Enterococcus faecium [24],25 mg/L
same,MIC,Enterococcus faecalis [41],25 mg/L
same,MIC,Enterococcus faecium [25],25 mg/L
same,MIC,Enterococcus faecium [26],25 mg/L
same,MIC,Enterococcus faecalis [42],25 mg/L
same,MIC,Enterococcus faecium [27],25 mg/L
same,MIC,Enterococcus faecium [28],25 mg/L
same,MIC,Enterococcus faecium [29],25 mg/L
H-FLPLIGRVLSGIL-NH2 [TEMPORIN A],fractional inhibitory concentration index (FICI),Enterococcus [43],0.75
same,fractional inhibitory concentration index (FICI),Enterococcus [44],1.5
same,fractional inhibitory concentration index (FICI),Enterococcus [45],0.75
same,fractional inhibitory concentration index (FICI),Enterococcus [46],1.25
